The record followed here is ChEMBL document CHEMBL1146369, “Novel and versatile methodology for synthesis of cyclic imides and evaluation of their cytotoxic, DNA binding, apoptotic inducing activities and molecular modeling study” (Eur J Med Chem, 2007).

The subject of one data set is Vero. As to the kind of experiment: Cytotoxicity against Vero cells. Format: cell-based. As to conditions: Chlorocebus sabaeus. In outline:
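Confluent Vero monolayers in 96-well trays, DMEM with 10% calf serum, exposed in triplicate to 1–500 µM for 48 h at 37 °C. Cells then fixed with 3.7% formaldehyde, rinsed and examined visually. IC50 taken as the concentration causing about 50% loss of monolayer.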

Data set [1] relates to Neutrophil. Put plainly: Apoptotic activity in human blood neutrophils after 72 hrs. Format: functional. The arrangement: concentration or dose not given beside the values. In outline:
(§1)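 Neutrophils (>98% pure) isolated from peripheral blood of healthy donors by dextran sedimentation and discontinuous plasma Percoll gradients. Cultured at 37 °C, 5% CO2 in RPMI 1640 with 10% autologous platelet-rich-plasma-derived serum. Compound given at 50 µM in DMSO; controls were untreated cells and 0.01% DMSO. Apoptosis scored by May-Grunwald Giemsa morphology, 500 cells/slide, at 0–72 h. Mean ± SD, n = 3-5.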

Data set [2] deals with Neutrophil. Put plainly: Apoptotic activity in human blood neutrophils after 48 hrs. Format: functional. The arrangement: concentration or dose not given beside the values. In outline:
as §1

Data set [3] is described as follows: Binding affinity to DNA by methyl green/DNA displacement assay. Conditions: Homo sapiens.
The test system of data set [4] is Neutrophil. Put plainly: Apoptotic activity in human blood neutrophils after 24 hrs. The class given is functional. More on the design: concentration or dose not given beside the values. In outline:
as §1

A short description of data set [5]: Partition coefficient, log P of the compound. Format: physicochemical. Conditions: octanol/water.

Consider `O=C1c2ccccc2C(=O)N1CCc1ccccc1`, for which the IC50 (commonly the concentration that gives 50% inhibition) in the data set on Vero came to 100 µM.
Take `O=C1c2ccccc2C(=O)N1Cc1ccccc1`: inhibition in the data set with Vero was half-maximal at 100 µM (IC50).
The same measure, in the same setting: the result for `O=C1c2ccccc2C(=O)N1c1ccccc1` [N-PHENYL-PHTHALIMIDE] reads 82 µM; that for `C[C@@H](c1ccccc1)N1C(=O)c2cccnc2C1=O`, 92 µM; that for `C[C@H](c1ccccc1)N1C(=O)[C@@H]2C3C=CC(CC3)[C@@H]2C1=O`, 43 µM.
`O=C1c2nccnc2C(=O)N1c1ccccc1`: half-maximal inhibition with Vero (IC50) was put at 71 µM.
Consider `Cc1cccc(C)c1N1C(=O)c2nccnc2C1=O`, for which the Activity is recorded as 50.1% with Neutrophil [1], 42.03% with Neutrophil [2] and 28% in the data set on Neutrophil [4]. In addition, in data set [3], the C50 is 59 µg/mL. This compound also displayed an IC50 in the data set with Vero of 18 µM. Further, the logP (commonly the decadic logarithm of the partition coefficient of the neutral form, usually between octanol and water) in data set [5] turned out to be 2.7.
In the case of `CCCCCc1ccc(N2C(=O)c3nccnc3C2=O)cc1`, the figures for the Activity with Neutrophil [1], in the data set with Neutrophil [2] and in the data set with Neutrophil [4] were 60%, 49.2% and 31.1%, respectively. The compound further came in with a C50 in data set [3] of 42 µg/mL. Further, the concentration for half-maximal inhibition (IC50) with Vero is 16 µM. In data set [5], this compound displayed a logP of 3.8.
Regarding `O=C1c2nccnc2C(=O)N1c1ccc(C(F)(F)F)cc1`, in the data set on Vero, half-maximal inhibition (IC50) was put at 80 µM.
In the case of `O=C1[C@@H]2C3C=CC(CC3)[C@@H]2C(=O)N1Cc1ccccc1`, in the data set with Vero, the half-maximal inhibitory concentration (IC50) came to 74 µM. In addition, in data set [5], the logP came to 2.3.
In the data set with Vero, `O=C1c2nccnc2C(=O)N1c1ccc(Cl)cc1` yielded a 50% inhibitory concentration (IC50) of 86 µM.
In the data set on Vero, `O=C1c2cccnc2C(=O)N1Cc1ccccc1` returned a 50% inhibitory concentration (IC50) of over 100 µM.
Same read-out and setting: under `C[C@H](c1ccccc1)N1C(=O)c2nccnc2C1=O` stands 79 µM; under `CCN1C(=O)c2nccnc2C1=O`, over 100 µM.
In the case of `CC(C)c1cccc(C(C)C)c1N1C(=O)c2cccnc2C1=O`, the values for the Activity in the data set on Neutrophil [1], in the data set with Neutrophil [2] and with Neutrophil [4] were 41.62%, 32.77% and 19.1%, respectively. Besides, inhibition with Vero was half-maximal at 21 µM (IC50). Also, in data set [5], the lipophilicity (logP) came to 4.6.
In the data set with Vero, `C[C@@H](c1ccccc1)N1C(=O)[C@@H]2C3C=CC(CC3)[C@@H]2C1=O` had a 50% inhibitory concentration (IC50) of 49 µM.
Take `O=C1[C@@H]2C3C=CC(CC3)[C@@H]2C(=O)N1c1ccc(Cl)cc1`: half-maximal inhibition with Vero (IC50) required 77 µM.
For `O=C1c2nccnc2C(=O)N1Cc1ccccc1`, the IC50 in the data set with Vero is over 100 µM.
`O=C1c2ccccc2C(=O)N1C12CC3CC(CC(C3)C1)C2`: the Activity with Neutrophil [1] was found to be 42.01%; in the data set with Neutrophil [2] it was 34.66%; in the data set on Neutrophil [4], 21.11%. For the same compound, in the data set on Vero, it took 20 µM to reach half-maximal inhibition (IC50). Moreover, in data set [5], the log partition coefficient (logP) was 2.7.
With `CC(C)c1cccc(C(C)C)c1N1C(=O)[C@@H]2C3C=CC(CC3)[C@@H]2C1=O`, the results for the Activity in the data set with Neutrophil [1], in the data set with Neutrophil [2] and in the data set with Neutrophil [4] were 59.2%, 49.11% and 32.4%, respectively. Moreover, the IC50 in the data set with Vero came to 16 µM. The same compound returned a logP in data set [5] of 4.6.
As to `COc1ccc(CN2C(=O)[C@@H]3C4C=CC(CC4)[C@@H]3C2=O)cc1OC`, in the data set with Vero, the midpoint of inhibition, the IC50, lay at 63 µM.
As to `O=C1c2cccnc2C(=O)N1c1ccc(C(F)(F)F)cc1`, the 50% inhibitory concentration (IC50) in the data set with Vero amounted to 87 µM.
In the data set on Vero, `COc1ccc(CN2C(=O)c3cccnc3C2=O)cc1OC` displayed an IC50 of over 100 µM.
Regarding `CC(C)c1cccc(C(C)C)c1N1C(=O)c2ccccc2C1=O`, the Activity with Neutrophil [1] was 39.1%; in the data set with Neutrophil [2] it was 30.2%; in the data set on Neutrophil [4], 15.56%. Further, half-maximal inhibition in the data set on Vero (IC50) was put at 23 µM. In data set [5], this compound displayed a logP of 5.1.
In the data set on Vero, `O=C1c2cccnc2C(=O)N1c1ccc(Cl)cc1` yielded a half-inhibitory concentration (IC50) of 92 µM.
For `O=C1[C@@H]2C3C=CC(CC3)[C@@H]2C(=O)N1c1ccccc1`, in the data set on Vero, the concentration for half-maximal inhibition (IC50) was 67 µM.
As to `COc1ccc(CN2C(=O)[C@@H]3C4C=CC(CC4)[C@@H]3C2=O)cc1`, the IC50 in the data set on Vero came to 67 µM.
As to `O=C1[C@@H]2C3C=CC(CC3)[C@@H]2C(=O)N1c1ccc(C(F)(F)F)cc1`, the midpoint of inhibition with Vero, the IC50, lay at 75 µM.
Take `Cc1cccc(C)c1N1C(=O)[C@@H]2C3C=CC(CC3)[C@@H]2C1=O`: the Activity came to 67.98% with Neutrophil [1], 53.2% in the data set with Neutrophil [2] and 38.4% in the data set on Neutrophil [4]. In data set [3], this compound showed a C50 of 53 µg/mL. Besides, the IC50 with Vero was found to be 13 µM. Further, the logP in data set [5] came out at 3.1.
`O=C1c2cccnc2C(=O)N1CCc1ccccc1` registered a half-maximal inhibitory concentration (IC50) with Vero of over 100 µM.
With `O=C1c2nccnc2C(=O)N1C12CC3CC(CC(C3)C1)C2`, the Activity in the data set on Neutrophil [1] is on record as 54.05%; with Neutrophil [2], 45.1%; in the data set on Neutrophil [4], 30.01%. The compound further had an IC50 in the data set on Vero of 18 µM. This compound also displayed a logP in data set [5] of 1.8.
As to `CCCCCc1ccc(N2C(=O)[C@@H]3C4C=CC(CC4)[C@@H]3C2=O)cc1`, the Activity was 70.01% with Neutrophil [1], 58.06% in the data set with Neutrophil [2] and 39.11% in the data set on Neutrophil [4]. This compound yielded a C50 in data set [3] of 31 µg/mL. In the data set with Vero, the IC50 turned out to be 10 µM. This compound also had a log partition coefficient (logP) in data set [5] of 4.2.
In the data set with Vero, `O=C1[C@@H]2C3C=CC(CC3)[C@@H]2C(=O)N1Cc1ccc(Cl)cc1` showed an IC50 of 51 µM.
As to `O=C1c2cccnc2C(=O)N1C12CC3CC(CC(C3)C1)C2`, the Activity amounted to 56.1% with Neutrophil [1], 46% in the data set on Neutrophil [2] and 31.1% in the data set on Neutrophil [4]. In the data set with Vero, this compound gave an IC50 of 18 µM. In addition, the logP in data set [5] came out at 2.3.
In the data set on Vero, `CCN1C(=O)[C@@H]2C3C=CC(CC3)[C@@H]2C1=O` returned an IC50 of over 100 µM. This compound also registered a logP in data set [5] of 0.8.
The compound `C[C@@H](c1ccccc1)N1C(=O)c2ccccc2C1=O` displayed an IC50 in the data set on Vero of over 100 µM.
As for `O=c1c(O)c(-c2ccc(O)c(O)c2)oc2cc(O)cc(O)c12` [QUERCETIN], the Activity with Neutrophil [1] came to 71.3%; in the data set on Neutrophil [2], 49.9%; in the data set with Neutrophil [4], 39.9%.
On to `CC(C)(C)N1C(=O)c2nccnc2C1=O`, for which the results for the Activity in the data set on Neutrophil [1], in the data set with Neutrophil [2] and with Neutrophil [4] were 33.91%, 27.6% and 12%, respectively. In the data set with Vero, this compound had an IC50 of 32 µM. For the same compound, the lipophilicity (logP) in data set [5] worked out at 0.9.
Compound `O=c1[nH]cc(F)c(=O)[nH]1` [FLUOROURACIL] displayed a half-maximal inhibitory concentration (IC50) in the data set on Vero of 0.2 µM.
The compound `C[C@H](c1ccccc1)N1C(=O)c2cccnc2C1=O` yielded a half-inhibitory concentration (IC50) in the data set with Vero of 81 µM.
On the same count and under the same terms, under `O=C1c2nccnc2C(=O)N1CCc1ccccc1` stands over 100 µM; under `O=C1c2cccnc2C(=O)N1c1ccccc1`, 72 µM.
Same read-out and setting: the result for `CCN1C(=O)c2cccnc2C1=O` reads over 100 µM.
Consider `CC(C)(C)N1C(=O)[C@@H]2C3C=CC(CC3)[C@@H]2C1=O`, for which the values for the Activity in the data set with Neutrophil [1], with Neutrophil [2] and in the data set with Neutrophil [4] were 35.64%, 29.76% and 12.82%, respectively. In the data set with Vero, this compound came in with a 50% inhibitory concentration (IC50) of 27 µM. In addition, in data set [5], the lipophilicity (logP) came out at 1.3.
Regarding `Cc1cccc(C)c1N1C(=O)c2cccnc2C1=O`, the Activity in the data set with Neutrophil [1] is on record as 44.16%; in the data set on Neutrophil [2], 35%; in the data set on Neutrophil [4], 22.21%. In addition, the C50 in data set [3] was 64 µg/mL. For the same compound, the half-inhibitory concentration (IC50) in the data set on Vero stood at 20 µM. For the same compound, the logP in data set [5] stood at 3.2.
With `CC(C)c1cccc(C(C)C)c1N1C(=O)c2nccnc2C1=O`, the Activity worked out at 46.11% in the data set on Neutrophil [1], 38.1% in the data set on Neutrophil [2] and 24.07% with Neutrophil [4]. The compound further showed an IC50 in the data set on Vero of 20 µM. The logP in data set [5] amounted to 4.2.
In turn, `C[C@@H](c1ccccc1)N1C(=O)c2nccnc2C1=O` registered an IC50 in the data set on Vero of 85 µM.
Regarding `O=C1c2cccnc2C(=O)N1Cc1ccc(Cl)cc1`, in the data set on Vero, the IC50 came to 95 µM.
Turning to `CC(C)(C)N1C(=O)c2cccnc2C1=O`, the Activity with Neutrophil [1] is 30.23%; in the data set on Neutrophil [2] it was 25.07%; with Neutrophil [4], 11%. This compound had an IC50 with Vero of 33 µM. This compound also yielded a logP in data set [5] of 1.4.
Turning to `O=C1c2nccnc2C(=O)N1Cc1ccc(Cl)cc1`, the half-maximal inhibitory concentration (IC50) in the data set on Vero was determined as 88 µM.
In the data set on Vero, `O=C1[C@@H]2C3C=CC(CC3)[C@@H]2C(=O)N1CCc1ccccc1` had a half-inhibitory concentration (IC50) of 87 µM. The logP in data set [5] worked out at 2.5.
Take `O=C1[C@@H]2C3C=CC(CC3)[C@@H]2C(=O)N1C12CC3CC(CC(C3)C1)C2`: the Activity with Neutrophil [1] was determined as 68.11%; in the data set with Neutrophil [2], 53.2%; in the data set with Neutrophil [4], 35.5%. The C50 in data set [3] was 69 µg/mL. The same compound displayed a 50% inhibitory concentration (IC50) in the data set with Vero of 14 µM. The compound further displayed a log partition coefficient (logP) in data set [5] of 2.2.
For the compound `COc1ccc(CN2C(=O)c3nccnc3C2=O)cc1`, the IC50 in the data set on Vero is over 100 µM.
`COc1ccc(CN2C(=O)c3nccnc3C2=O)cc1OC` registered an IC50 with Vero of over 100 µM.
Regarding `COc1ccc(CN2C(=O)c3cccnc3C2=O)cc1`, in the data set with Vero, the IC50 was over 100 µM.
For the compound `CCCCCc1ccc(N2C(=O)c3cccnc3C2=O)cc1`, the values for the Activity in the data set with Neutrophil [1], with Neutrophil [2] and in the data set with Neutrophil [4] were 57.87%, 47.05% and 32.11%, respectively. In addition, the C50 in data set [3] turned out to be 49 µg/mL. The compound also came in with an IC50 in the data set with Vero of 18 µM. Moreover, the lipophilicity (logP) in data set [5] turned out to be 4.3.
